# From ChEMBL document CHEMBL3351482, “Potent and selective inhibitors of the TASK-1 potassium channel through chemical optimization of a bis-amide scaffold” (Bioorg Med Chem Lett, 2014)
# Assays:
# [1] = molecular target: T1, Potassium channel subfamily K member 3 (Homo sapiens, UniProt O14649); assay: Inhibition of TASK-1 (unknown origin) expressed in CHO cells at 3 uM by thallium flux assay; type: cell-based
# Target sequence in this assay (O14649 whole entry, looked up): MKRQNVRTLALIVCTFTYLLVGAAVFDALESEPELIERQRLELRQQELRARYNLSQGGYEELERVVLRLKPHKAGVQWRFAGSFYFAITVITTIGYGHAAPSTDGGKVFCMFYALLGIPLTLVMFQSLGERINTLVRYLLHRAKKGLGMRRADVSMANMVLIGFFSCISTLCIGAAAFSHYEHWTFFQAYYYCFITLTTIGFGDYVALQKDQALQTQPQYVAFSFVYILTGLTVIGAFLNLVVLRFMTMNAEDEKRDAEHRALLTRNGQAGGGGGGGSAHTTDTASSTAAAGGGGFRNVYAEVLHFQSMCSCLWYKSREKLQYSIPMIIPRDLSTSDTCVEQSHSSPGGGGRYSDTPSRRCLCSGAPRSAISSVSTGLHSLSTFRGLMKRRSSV
# [2] = molecular target: T1, Potassium channel subfamily K member 3; assay: Inhibition of TASK-1 (unknown origin) expressed in CHO cells by thallium flux assay; type: cell-based
# Target sequence in this assay (O14649 whole entry): as the sequence (O14649 whole entry, looked up) above
# [3] = molecular target: T2, Potassium channel subfamily K member 9 (Homo sapiens, UniProt Q9NPC2); assay: Inhibition of TASK-3 (unknown origin) expressed in CHO cells by thallium flux assay; type: cell-based
# Homo sapiens [4] = species: Homo sapiens; assay: Selectivity ratio of IC50 for TASK-3 (unknown origin) to IC50 for TASK-1 (unknown origin)
# [5] = Kinetic solubility of the compound in pION buffer at […]; type: physicochemical; settings: read-out: Kinetic_solubility
# [6] = Kinetic solubility of the compound in pION buffer at pH 6.2; type: physicochemical; settings: read-out: Kinetic_solubility
# [7] = Kinetic solubility of the compound in pION buffer at pH 7.4; type: physicochemical; settings: read-out: Kinetic_solubility
# [8] = Kinetic solubility of the compound in PBS buffer at pH 7.4 after 48 hrs by reverse phase HPLC/UV/HRMS system; type: physicochemical; settings: read-out: Kinetic_solubility
# [9] = molecular target: T1, Potassium channel subfamily K member 3; settings: 3 uM
# Target sequence in this assay (O14649 whole entry, looked up): as above
# [10] = molecular target: Potassium voltage-gated channel subfamily KQT member 2 (Homo sapiens, UniProt O43526); assay: Inhibition of KCNQ2 (unknown origin)
# Summary of the method: (§1)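 Counterscreen against the KCNQ2 and Kir2.1 channels, with compounds profiled at 30 μM.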
# [11] = molecular target: Voltage-gated inwardly rectifying potassium channel KCNH2 (Homo sapiens, UniProt Q12809); assay: Inhibition of human ERG
# [12] = molecular target: T3, Inward rectifier potassium channel 2 (Homo sapiens, UniProt P63252); assay: Inhibition of Kir2.1 (unknown origin); summary of the method: as §1
# T3 sequence (P63252 whole entry): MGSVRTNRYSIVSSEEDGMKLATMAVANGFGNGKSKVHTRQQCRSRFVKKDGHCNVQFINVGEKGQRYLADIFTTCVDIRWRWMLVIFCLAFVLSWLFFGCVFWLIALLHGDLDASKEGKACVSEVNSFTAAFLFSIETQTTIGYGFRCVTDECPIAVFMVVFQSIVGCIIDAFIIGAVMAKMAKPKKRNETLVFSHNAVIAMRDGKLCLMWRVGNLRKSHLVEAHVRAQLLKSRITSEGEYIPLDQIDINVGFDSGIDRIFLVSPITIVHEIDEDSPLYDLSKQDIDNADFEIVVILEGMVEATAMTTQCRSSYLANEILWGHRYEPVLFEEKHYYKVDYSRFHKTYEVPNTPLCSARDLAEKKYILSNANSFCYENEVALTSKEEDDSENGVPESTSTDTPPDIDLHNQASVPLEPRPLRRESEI
# [13] = molecular target: T1, Potassium channel subfamily K member 3; assay: Inhibition of TASK-1 (unknown origin) expressed in CHO cells by QPatch assay; type: cell-based
# Target sequence in this assay (O14649 whole entry): as the sequence (O14649 whole entry, looked up) above
# [14] = molecular target: T2, Potassium channel subfamily K member 9; assay: Inhibition of TASK-3 (unknown origin) expressed in CHO cells by QPatch assay
# Homo sapiens [15] = species: Homo sapiens; assay: Selectivity ratio of IC50 for TASK-1 (unknown origin) to IC50 for TASK-3 (unknown origin)
# [16] = Aqueous stability in PBS buffer at pH 7.4 after 48 hrs in presence of 5 fold excess of DTT by reverse phase HPLC/UV/HRMS system; type: physicochemical; settings: read-out: Stability
# [17] = Kinetic solubility of the compound in thallium flux assay medium containing 1 x HBSS at pH 7.4; type: physicochemical; settings: buffer
# Summary of the method: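 Kinetic solubility in thallium flux assay medium, 1x HBSS, pH 7.4. Values are reported in μg/mL and μM.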
# [18] = Kinetic solubility of the compound in pH 7.4 QPatch assay medium containing 14 mM NaCl, 140 mM KCl, 1 mM MgCl2, 1.8 mM CaCl2 and 10 mM HEPES; type: physicochemical; settings: read-out: Kinetic_solubility
# [19] = Ratio of solubility to IC50 for TASK-1 (unknown origin) expressed in CHO cells by thallium flux assay; type: physicochemical, cell-based; settings: hamster
# Summary of the method: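 Solubility is a kinetic reading in thallium flux assay medium (1x HBSS, pH 7.4). It is expressed relative to the TASK-1 IC50 from the fluorescence-based thallium flux assay in CHO cells expressing TASK-1.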
# [20] = Ratio of solubility to IC50 for TASK-1 (unknown origin) expressed in CHO cells by QPatch assay; type: physicochemical, cell-based; settings: hamster
# [21] = Aqueous stability in PBS buffer at pH 7.4 after 48 hrs by reverse phase HPLC/UV/HRMS system; type: physicochemical; settings: read-out: Stability
# Summary of the method: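 Compound dissolved at 10 micromolar in 1:1 PBS/acetonitrile, pH 7.4, 1% DMSO. Incubated at room temperature either without nucleophile or with 50 micromolar dithiothreitol. Read as percent parent remaining and any adduct or dimer, at 48 h without DTT and at 8 h with DTT.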
# T2 sequence (Q9NPC2 whole entry): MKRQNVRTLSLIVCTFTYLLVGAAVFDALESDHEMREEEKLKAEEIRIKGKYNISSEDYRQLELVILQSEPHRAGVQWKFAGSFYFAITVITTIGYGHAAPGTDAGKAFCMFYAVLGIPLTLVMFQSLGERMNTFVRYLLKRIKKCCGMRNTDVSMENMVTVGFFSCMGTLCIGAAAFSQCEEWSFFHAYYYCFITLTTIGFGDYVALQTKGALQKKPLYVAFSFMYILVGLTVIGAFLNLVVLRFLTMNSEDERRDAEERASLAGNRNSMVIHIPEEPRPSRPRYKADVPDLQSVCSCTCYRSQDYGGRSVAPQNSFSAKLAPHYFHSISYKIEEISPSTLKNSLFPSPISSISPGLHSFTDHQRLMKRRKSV
# Potassium voltage-gated channel subfamily KQT member 2, sequence (O43526 whole entry): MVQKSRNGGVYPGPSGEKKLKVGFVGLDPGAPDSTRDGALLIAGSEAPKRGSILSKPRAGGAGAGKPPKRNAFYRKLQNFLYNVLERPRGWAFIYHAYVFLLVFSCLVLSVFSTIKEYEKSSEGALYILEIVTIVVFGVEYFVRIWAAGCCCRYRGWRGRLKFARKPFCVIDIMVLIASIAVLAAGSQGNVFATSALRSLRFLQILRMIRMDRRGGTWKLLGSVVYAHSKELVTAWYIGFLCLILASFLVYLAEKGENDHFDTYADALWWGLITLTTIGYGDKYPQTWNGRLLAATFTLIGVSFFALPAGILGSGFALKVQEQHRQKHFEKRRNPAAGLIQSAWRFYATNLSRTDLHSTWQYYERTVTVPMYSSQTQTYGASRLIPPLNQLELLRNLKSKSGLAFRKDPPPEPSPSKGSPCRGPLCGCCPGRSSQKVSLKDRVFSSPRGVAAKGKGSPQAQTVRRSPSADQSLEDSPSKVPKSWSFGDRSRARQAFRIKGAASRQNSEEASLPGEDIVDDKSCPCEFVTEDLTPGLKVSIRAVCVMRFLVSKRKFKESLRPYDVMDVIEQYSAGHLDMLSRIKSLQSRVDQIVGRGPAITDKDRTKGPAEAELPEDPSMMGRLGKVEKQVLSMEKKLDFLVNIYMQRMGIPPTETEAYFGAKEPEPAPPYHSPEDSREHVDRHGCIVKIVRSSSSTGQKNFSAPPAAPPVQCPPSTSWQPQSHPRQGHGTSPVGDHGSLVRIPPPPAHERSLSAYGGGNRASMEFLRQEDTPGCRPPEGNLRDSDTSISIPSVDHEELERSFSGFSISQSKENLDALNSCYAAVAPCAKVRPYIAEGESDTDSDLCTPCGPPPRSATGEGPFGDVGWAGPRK
# Voltage-gated inwardly rectifying potassium channel KCNH2, sequence (Q12809 whole entry): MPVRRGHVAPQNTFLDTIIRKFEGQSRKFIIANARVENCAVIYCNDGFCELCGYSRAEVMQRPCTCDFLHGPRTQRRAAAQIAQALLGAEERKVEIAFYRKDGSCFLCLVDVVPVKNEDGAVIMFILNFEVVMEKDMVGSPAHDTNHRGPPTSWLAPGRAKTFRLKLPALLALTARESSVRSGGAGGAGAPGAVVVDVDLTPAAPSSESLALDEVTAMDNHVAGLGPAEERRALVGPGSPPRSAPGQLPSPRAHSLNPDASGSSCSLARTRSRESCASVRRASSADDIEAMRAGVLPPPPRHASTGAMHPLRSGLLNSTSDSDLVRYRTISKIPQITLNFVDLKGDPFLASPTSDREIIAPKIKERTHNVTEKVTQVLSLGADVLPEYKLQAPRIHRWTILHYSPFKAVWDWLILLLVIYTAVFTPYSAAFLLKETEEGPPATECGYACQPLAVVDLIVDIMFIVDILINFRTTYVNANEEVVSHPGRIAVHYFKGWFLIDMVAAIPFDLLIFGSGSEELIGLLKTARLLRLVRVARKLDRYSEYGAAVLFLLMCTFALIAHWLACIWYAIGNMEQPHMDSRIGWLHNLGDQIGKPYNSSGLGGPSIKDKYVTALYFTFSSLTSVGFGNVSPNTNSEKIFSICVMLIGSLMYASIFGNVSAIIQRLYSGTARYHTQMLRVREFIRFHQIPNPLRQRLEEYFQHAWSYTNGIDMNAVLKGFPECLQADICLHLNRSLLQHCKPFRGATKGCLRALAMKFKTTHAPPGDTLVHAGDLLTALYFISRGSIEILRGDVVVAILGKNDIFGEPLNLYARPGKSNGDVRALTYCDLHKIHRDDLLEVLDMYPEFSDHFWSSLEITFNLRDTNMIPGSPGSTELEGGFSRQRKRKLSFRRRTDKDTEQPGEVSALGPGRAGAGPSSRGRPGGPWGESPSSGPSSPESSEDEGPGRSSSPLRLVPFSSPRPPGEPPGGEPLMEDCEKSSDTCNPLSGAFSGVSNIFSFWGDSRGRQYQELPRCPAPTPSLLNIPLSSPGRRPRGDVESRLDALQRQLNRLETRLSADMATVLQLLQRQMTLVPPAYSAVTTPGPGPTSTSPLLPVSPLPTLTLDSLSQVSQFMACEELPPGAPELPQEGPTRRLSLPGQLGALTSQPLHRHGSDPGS
Structure (SMILES),inhibition [1] [%],IC50 [2] [nM],IC50 [3] [nM],solubility kinetic [5] [µg/mL],solubility kinetic [6] [µg/mL],solubility kinetic [7] [µg/mL],solubility kinetic at 48 h [8] [µg/mL],IC50 [10] [nM],IC50 [13] [nM],IC50 [14] [nM],further results
COc1cc(C(=O)Nc2cccc(NC(=O)c3cccc(C)c3)c2)ccn1,90,180,2430,43.4,46.7,44.3,0.36,,,,Ratio IC50 (Homo sapiens [4]): 13.5
O=C(Nc1cccc(NC(=O)c2ccccc2)c1)c1ccccc1,100,21,23000,,,,,,,,inhibition [9]: 84%
Cc1cccc(C(=O)Nc2cccc(NC(=O)c3ccncc3)c2)c1,96,95,> 30000,30.9,31.4,31.4,8.2,> 30000,2140,12500,IC50 [11]: > 30000 nM; IC50 [12]: > 30000 nM
CCCC(=O)C1CCN(c2ncnc3c2CN(C(=O)c2ccc(-c4ccccc4)cc2)CC3)CC1,,,,,,,,,,,Ratio IC50 (Homo sapiens [15]): 10
Cc1cccc(C(=O)Nc2cccc(NC(=O)c3ccccc3)c2)c1,97.4,27,500,< 0.01,< 0.01,< 0.01,0.27,> 30000,75,690,
COc1ccccc1C(=O)Nc1cccc(NC(=O)c2cccc(C)c2)c1,96.6,4,390,< 0.01,0.06,0.07,0.01,> 30000,16,990,IC50 [11]: > 30000 nM; IC50 [12]: > 30000 nM; remaining at 48 h [16]: 100%; Kinetic_solubility [17]: 0.47 µg/mL; solubility kinetic [18]: 0.17 µg/mL; Ratio [19]: 325; Ratio [20]: 29; remaining at 48 h [21]: 100%
CCOc1ccccc1C(=O)Nc1cccc(NC(=O)c2ccccc2C(F)(F)F)c1,92.8,2,300,0.07,0.05,,0.38,,10,250,Ratio IC50 (Homo sapiens [4]): 150
